Measured values: ChEMBL document CHEMBL2203250, “Synthesis and evaluation of 3-¹²³I-iodo-5-[2-(S)-3-pyrrolinylmethoxy]-pyridine (niodene) as a potential nicotinic α4β2 receptor imaging agent” (Bioorg Med Chem Lett, 2012)
Activity calls are given as the source filed them. No cut-off for these calls is given here.

Key:
[1] = molecular target: T1, Neuronal acetylcholine receptor; alpha4/beta2 (Rattus norvegicus) (UniProt P09483+P12390); assay: Ratio of nifene Ki to compound Ki for rat alpha4beta2 nAChR; assay type: protein-complex assay
[2] = molecular target: T1, Neuronal acetylcholine receptor; alpha4/beta2 (Rattus norvegicus); assay: Binding affinity to alpha4beta2 nAChR in Sprague-Dawley rat thalamus at 0.1 Ci/umol after 60 mins by autoradiographic analysis; assay type: protein-complex assay; details: tested as the 123I-labelled form
Summary of the method: (§1)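 Frozen rat brain sections were thawed for about 15 min at ambient temperature. They were preincubated 10 min in 120 mM Tris HCl with 5 mM NaCl, 5 mM KCl, 2.5 mM CaCl2 and 1 mM MgCl2, pH 7.4, then incubated with 5 nM 123I-niodene at 37 °C for 60 min. […] Sections were washed in ice-cold buffer and exposed to phosphor screens for at least 16 h. Regional binding was read as DLU/mm²; n ≥5 sections, mean and SD.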

[3] = molecular target: T1, Neuronal acetylcholine receptor; alpha4/beta2 (Rattus norvegicus); assay: Displacement of [18F]nifene from alpha4beta nAChR in Sprague-Dawley rat thalamus at 1 uM after 60 mins by autoradiographic analysis; assay type: protein-complex assay
Summary of the method: (§2)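 Rat brain slices were preincubated 10 min in Tris HCl buffer with salts, pH 7.4. […] Slices got two 1-min ice-cold Tris HCl washes and a cold water rinse, then overnight phosphor-screen exposure. Regional binding was read as DLU/mm² and expressed relative to cerebellum.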

[4] = molecular target: T1, Neuronal acetylcholine receptor; alpha4/beta2 (Rattus norvegicus); assay: Displacement of [18F]nifene from alpha4beta nAChR in Sprague-Dawley rat subiculum at 10 nM after 60 mins by autoradiographic analysis; assay type: protein-complex assay; summary of the method: as §2
[5] = molecular target: T1, Neuronal acetylcholine receptor; alpha4/beta2 (Rattus norvegicus); assay: Binding affinity to alpha4beta2 nAChR in Sprague-Dawley rat cortex at 0.1 Ci/umol after 60 mins by autoradiographic analysis; details: tested as the 123I-labelled form; summary of the method: as §1
[6] = molecular target: T1, Neuronal acetylcholine receptor; alpha4/beta2 (Rattus norvegicus); assay: Displacement of [18F]nifene from alpha4beta nAChR in Sprague-Dawley rat thalamus at 10 nM after 60 mins by autoradiographic analysis; assay type: protein-complex assay; summary of the method: as §2
[7] = molecular target: T1, Neuronal acetylcholine receptor; alpha4/beta2 (Rattus norvegicus); assay: Binding affinity to alpha4beta2 nAChR in Sprague-Dawley rat cerebellum at 0.1 Ci/umol after 60 mins by autoradiographic analysis; assay type: protein-complex assay; details: tested as the 123I-labelled form; summary of the method: as §1
[8] = molecular target: T1, Neuronal acetylcholine receptor; alpha4/beta2 (Rattus norvegicus); assay: Displacement of [18F]nifene from alpha4beta nAChR in Sprague-Dawley rat striatum at 10 nM after 60 mins by autoradiographic analysis; assay type: protein-complex assay; summary of the method: as §2
[9] = molecular target: T1, Neuronal acetylcholine receptor; alpha4/beta2 (Rattus norvegicus); assay: Displacement of [18F]nifene from alpha4beta nAChR in Sprague-Dawley rat frontal cortex at 10 nM after 60 mins by autoradiographic analysis; assay type: tissue-based; summary of the method: as §2
[10] = molecular target: Neuronal acetylcholine receptor; alpha4/beta2 (Rattus norvegicus, UniProt P09483+P12390); assay: Displacement of [3H]cytisine from alpha4beta2 nAChR in rat brain homogenate; assay type: tissue-based
Neuronal acetylcholine receptor; alpha4/beta2, sequence (P09483 whole entry): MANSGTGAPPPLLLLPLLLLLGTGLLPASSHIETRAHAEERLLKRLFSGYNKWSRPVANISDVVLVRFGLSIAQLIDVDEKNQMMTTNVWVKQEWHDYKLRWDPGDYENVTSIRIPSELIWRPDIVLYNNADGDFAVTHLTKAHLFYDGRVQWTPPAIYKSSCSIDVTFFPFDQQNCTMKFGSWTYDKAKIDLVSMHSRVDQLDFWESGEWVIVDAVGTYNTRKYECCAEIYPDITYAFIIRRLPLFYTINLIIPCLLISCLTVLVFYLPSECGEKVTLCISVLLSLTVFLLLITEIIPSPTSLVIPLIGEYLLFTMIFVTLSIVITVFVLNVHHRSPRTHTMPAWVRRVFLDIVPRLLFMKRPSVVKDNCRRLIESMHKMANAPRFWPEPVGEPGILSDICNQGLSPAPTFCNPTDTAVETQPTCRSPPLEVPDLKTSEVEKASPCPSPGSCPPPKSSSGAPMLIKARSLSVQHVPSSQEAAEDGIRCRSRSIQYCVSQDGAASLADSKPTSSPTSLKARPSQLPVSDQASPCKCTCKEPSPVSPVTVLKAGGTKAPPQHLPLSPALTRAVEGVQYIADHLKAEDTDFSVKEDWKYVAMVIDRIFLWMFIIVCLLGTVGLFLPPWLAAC
Neuronal acetylcholine receptor; alpha4/beta2, sequence (P12390 whole entry): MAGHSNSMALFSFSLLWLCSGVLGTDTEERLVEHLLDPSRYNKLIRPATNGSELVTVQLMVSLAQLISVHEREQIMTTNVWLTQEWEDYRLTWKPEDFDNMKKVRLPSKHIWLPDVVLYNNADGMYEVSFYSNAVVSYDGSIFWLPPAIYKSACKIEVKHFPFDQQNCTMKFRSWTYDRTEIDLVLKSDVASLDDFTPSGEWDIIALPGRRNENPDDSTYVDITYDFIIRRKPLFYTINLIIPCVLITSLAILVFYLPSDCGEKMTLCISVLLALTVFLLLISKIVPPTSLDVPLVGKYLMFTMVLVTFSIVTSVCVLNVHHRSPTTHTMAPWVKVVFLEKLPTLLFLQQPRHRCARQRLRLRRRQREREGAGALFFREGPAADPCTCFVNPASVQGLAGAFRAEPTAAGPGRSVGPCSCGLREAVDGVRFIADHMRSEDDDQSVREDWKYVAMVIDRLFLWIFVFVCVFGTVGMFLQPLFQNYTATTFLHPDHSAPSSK
Summary of the method: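 Male Sprague–Dawley rat cerebrum was homogenized, washed twice by centrifugation at 40,000g and resuspended. It was incubated with 1 nM 3H-cytisine and competitor (10^-10 to 10^-3 M) in 50 mM Tris, pH 7.0, with 120 mM NaCl, 5 mM KCl, 1 mM MgCl2 and 2.5 mM CaCl2, at 2 °C for 75 min. […] The assay was filtered, and filters were washed in cold buffer and scintillation-counted.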

[11] = tested on: Nucleic Acid; assay: Ratio of drug uptake in thalamus to cerebellum in Sprague-Dawley rat brain at 2 uCi/umol after 60 mins by autoradiographic analysis; assay type: ADME, tissue-based; details: in vivo, 1 h
[12] = tested on: Nucleic Acid; assay: Ratio of drug uptake in cortex to cerebellum in Sprague-Dawley rat brain at 0.1 Ci/umol after 60 mins by autoradiographic analysis; assay type: ADME, tissue-based; details: in vivo, 1 h
[13] = tested on: Nucleic Acid; assay: Ratio of drug uptake in thalamus to cerebellum in Sprague-Dawley rat brain at 0.1 Ci/umol after 60 mins by autoradiographic analysis; assay type: ADME, tissue-based; details: in vivo, 1 h

Q: Which Ratio Ki [1] does the source give for `Ic1cncc(OC[C@@H]2C=CCN2)c1` here?
A: 2

Q: What about the Activity [2] of the same compound?
A: Active

Q: What about the Activity [3] of the same compound?
A: > 80%

Q: What about the Activity [4] of the same compound?
A: Active

Q: And the Activity [5]?
A: Active

Q: What about the Activity [6] of the same compound?
A: > 65%

Q: What about the Activity [7] of the same compound?
A: inactive

Q: And the Activity [8]?
A: Active

Q: What about the Activity [9] of the same compound?
A: Active

Q: For `Fc1ncccc1OC[C@@H]1C=CCN1`, which Ki [10] is on record?
A: 0.5 nM

Q: With `[18F]c1ncccc1OC[C@@H]1C=CCN1` as the compound, how does the Ratio [11] read?
A: 7.3

Q: With `[123I]c1cncc(OC[C@@H]2C=CCN2)c1` as the compound, how does the Ratio [12] read?
A: 1.6

Q: And the Ratio [13]?
A: 4

Q: How did the Activity [4] turn out when `CN1CCC[C@H]1c1cccnc1` was run?
A: Active

Q: What about the Activity [6] of the same compound?
A: 24%

Q: And the Activity [8]?
A: Active

Q: And the Activity [9]?
A: Active
